{"data": "Assay results of several laboratories", "PTGS1": "Prostaglandin G/H synthase 1 (PTGS1, Ovis aries, UniProt P05979)", "rep main protease": "Replicase polyprotein 1ab, main protease (rep, Porcine epidemic diarrhea virus, UniProt P0C6Y4)", "MAP2K2": "Dual specificity mitogen-activated protein kinase kinase 2 (MAP2K2, Homo sapiens, UniProt P36507)", "ALDH3A1": "Aldehyde dehydrogenase, dimeric NADP-preferring (ALDH3A1, Homo sapiens, UniProt P30838)", "rep papain-like protease": "Replicase polyprotein 1ab, papain-like protease (rep, Porcine epidemic diarrhea virus, UniProt P0C6Y4)", "note": "Protocols differ between the studies behind these lines."}
{"SMILES": "COc1cc(NC(=O)c2cnn(-c3ccc([N+](=O)[O-])cc3)c2C(F)(F)F)cc(OC)c1OC", "target": "PTGS1", "observed": "enzyme activity", "mode": "inhibitor", "IC50 [µM]": 4.51}
{"SMILES": "COc1cc(CNC(=O)c2ccccc2C)cc(Br)c1OC", "target": "rep main protease", "observed": "enzyme activity", "mode": "inhibitor", "method": "FRET", "IC50 [µM]": 6.79}
{"SMILES": "N=C(N)c1ccc2nc(-c3cc(CC(=O)N[C@@H](CC(=O)O)C(=O)O)cc(-c4cc(S(N)(=O)=O)ccc4O)c3O)[nH]c2c1", "target": "Coagulation factor VII (F7, Homo sapiens, UniProt P08709)", "observed": "enzyme activity", "mode": "inhibitor", "IC50 [µM]": 0.035}
{"SMILES": "C=CC(=O)N1CCC(CNc2ncnc(N)c2-c2ccc(Oc3ccccc3)cc2)CC1", "target": "MAP2K2", "observed": "enzyme activity", "mode": "inhibitor", "IC50 [µM]": "> 5"}
{"SMILES": "OC[C@H]1O[C@@H](Oc2ccc(O)c3cccc(O)c23)[C@H](O)[C@@H](O)[C@@H]1O", "target": "ALDH3A1", "observed": "enzyme activity", "mode": "inhibitor", "method": "fluorescence", "IC50 [µM]": "< 10"}
{"SMILES": "O=C(NCc1cc(O)c(O)c(Br)c1)c1ccc(Cl)c(F)c1", "target": "rep papain-like protease", "observed": "enzyme activity", "mode": "inhibitor", "method": "FRET", "IC50 [µM]": 7.22}
{"SMILES": "NS(=O)(=O)c1ccc(-n2nc(C(=O)NN=Cc3cccnc3)cc2-c2ccccc2)cc1", "target": "PTGS1", "observed": "enzyme activity", "mode": "inhibitor", "IC50 [µM]": 8.94}
{"SMILES": "COc1cccc(CNc2nc(NC3CCN(Cc4ccccc4)CC3)c3nc[nH]c3n2)c1", "target": "Inositol polyphosphate multikinase (IPMK, Homo sapiens, UniProt Q8NFU5)", "observed": "enzyme activity", "mode": "inhibitor", "IC50 [µM]": 2}
{"SMILES": "COc1ccc(N2CCN(Cc3cn4c(-c5ccc(Br)cc5)nnc4s3)CC2)cc1", "target": "Aifm2 (Mus musculus, UniProt Q8BUE4, A354T/L360F)", "observed": "enzyme activity", "mode": "inhibitor", "method": "absorbance", "IC50 [µM]": "~0.518"}
{"SMILES": "CCC(C(=O)NCc1cc(O)c(O)c(Br)c1)c1ccccc1 (stereo not shown)", "target": "rep main protease", "observed": "enzyme activity", "mode": "inhibitor", "method": "FRET", "IC50 [µM]": 7.53}
{"SMILES": "COc1nc2ccc(Br)cc2cc1[C@@H](c1ccccc1)[C@@](O)(CCN(C)C)c1cccc2ccccc12", "target": "ALDH3A1", "observed": "enzyme activity", "mode": "inhibitor", "method": "fluorescence", "IC50 [µM]": "< 10"}
{"SMILES": "NC(=O)c1nnn(Cc2cc(Cl)c(C(=O)c3ccc(Cl)cc3)c(Cl)c2)c1N", "target": "D(1A) dopamine receptor (DRD1, Homo sapiens, UniProt P21728)", "observed": "cAMP", "mode": "antagonist", "IC50 [µM]": 7.98}
{"SMILES": "O=C(NCc1cc(O)c(O)c(Br)c1)c1cccc(C(F)(F)F)c1", "target": "rep papain-like protease", "observed": "enzyme activity", "mode": "inhibitor", "method": "FRET", "IC50 [µM]": 1.95}
{"SMILES": "NS(=O)(=O)c1ccc(-n2nc(C(=O)NN=Cc3ccccc3O)cc2-c2ccccc2)cc1", "target": "PTGS1", "observed": "enzyme activity", "mode": "inhibitor", "IC50 [µM]": 3.91}
{"SMILES": "O=C1NC(=O)c2c1c(-c1ccccc1Cl)cc1[nH]c3ccc(O)cc3c21", "target": "Serine/threonine-protein kinase WNK3 (WNK3, Homo sapiens, UniProt Q9BYP7)", "observed": "enzyme activity", "mode": "inhibitor", "IC50 [µM]": 1.49}
{"SMILES": "O=C(NCc1cc(O)c(O)c(Br)c1)c1ccco1", "target": "rep main protease", "observed": "enzyme activity", "mode": "inhibitor", "method": "FRET", "IC50 [µM]": 12.2}
{"SMILES": "CC#CC(=O)N1CC[C@@H](n2c(=O)n(-c3ccc(Oc4ccccc4)cc3)c3c(N)ncnc32)C1", "target": "MAP2K2", "observed": "enzyme activity", "mode": "inhibitor", "IC50 [µM]": "> 5"}
{"SMILES": "O=C(NCc1cc(O)c(O)c(Br)c1)c1ccccc1", "target": "rep papain-like protease", "observed": "enzyme activity", "mode": "inhibitor", "method": "FRET", "IC50 [µM]": 12.7}
{"SMILES": "CC(=NNC(=O)c1cc(-c2ccccc2)n(-c2ccc(S(N)(=O)=O)cc2)n1)c1ccc(C)cc1", "target": "PTGS1", "observed": "enzyme activity", "mode": "inhibitor", "IC50 [µM]": 3.32}
